Measured values from ChEMBL document CHEMBL1151806, “Indolizidine, antiinfective and antiparasitic compounds from Prosopis glandulosa var. glandulosa” (J Nat Prod, 2009).
The source made the active and inactive calls. The rule behind the calls is not given here.

Assays:
Plasmodium berghei [1] = test: Antimalarial activity as reduced parasitaemia at day 10 against Plasmodium berghei NK65 infected Swiss Webster mice (Mus musculus) at 10 mg/kg/day intraperitoneal dose for 3 days; type: functional; parameters: scale not given: the % may be the effect or the level left
In short: (§1)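 Peters 4-day suppressive test: male Swiss Webster mice (18–20 g) inoculated ip with 2·10^7 P. berghei NK-65 parasitized red cells. Compound in DMSO:PEG:water (1:3:6) given ip ~2 h post-infection, then once daily for 3 days (days 0–2). 5 mice/group; vehicle-treated control. Giemsa-stained tail blood smears read to day 28. % suppression = 100 − (treated/untreated parasitemia × 100). Cure = no parasitemia until day 28. Mice observed after each dose for signs of toxicity.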

Plasmodium berghei [2] = test: Antimalarial activity as reduced parasitaemia at day 17 against Plasmodium berghei NK65 infected Swiss Webster mice (Mus musculus) at 10 mg/kg/day intraperitoneal dose for 3 days; type: functional; parameters: scale not given: the % may be the effect or the level left; in short: as §1
Plasmodium berghei [3] = test: Antimalarial activity as elimination of parasitaemia at day 28 against Plasmodium berghei NK65 infected Swiss Webster mice (Mus musculus) at 10 mg/kg/day intraperitoneal dose for 3 days; type: functional, organism-based; in short: as §1
Plasmodium berghei [4] = test: Antimalarial activity as elimination of parasitaemia at day 28 against Plasmodium berghei NK65 infected Swiss Webster mice (Mus musculus) at 1 mg/kg/day intraperitoneal dose for 3 days; type: functional, organism-based; in short: as §1
[5] = test system: Mycobacterium intracellulare; test: Antimicrobial activity against Mycobacterium intracellular ATCC 23068 by alamar blue assay; type: functional, organism-based
In short: (§2)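 Samples serially diluted in 20% DMSO/saline, tested in duplicate. Inocula set by OD630: C. albicans RPMI pH 4.5, 1·10^4 CFU/mL; C. neoformans Sabouraud dextrose, 1·10^5; MRSA cation-adjusted Mueller-Hinton pH 7.3, 5·10^5; M. intracellulare 7H9/OADC + 5% Alamar Blue pH 7.3, 2·10^6; A. fumigatus RPMI pH 7.3 + 5% Alamar Blue, 3·10^4. Read at 630 nm or 544ex/590em before and after incubation.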

Plasmodium berghei [6] = test: Antimalarial activity as reduced parasitaemia against Plasmodium berghei NK65 infected Swiss Webster mice (Mus musculus); type: functional
Plasmodium berghei [7] = test: Antimalarial activity as reduced parasitaemia at day 3 against Plasmodium berghei NK65 infected Swiss Webster mice (Mus musculus) at 2 mg/kg/day intraperitoneal dose for 3 days; type: functional; parameters: scale not given: the % may be the effect or the level left; in short: as §1
Vero [8] = test: Cytotoxicity against african green monkey Vero cells; type: cell-based; conditions: Chlorocebus sabaeus
In short: (§3)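 Cells seeded at 25,000/well, incubated 24 h, then exposed to samples for 48 h. Viable cells measured by Neutral Red uptake. IC50 from logarithmic plots of growth inhibition vs concentration. Doxorubicin positive control, DMSO vehicle control.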

Staphylococcus aureus [9] = test: Antimicrobial activity against methicillin-resistant Staphylococcus aureus ATCC 43300 by NCCLS method; type: functional, organism-based
In short: as §2, with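 “3·10^4.” for “3·10^4. Read at 630 nm or 544ex/590em before and after incubation.”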

[10] = test system: Mycobacterium intracellulare; test: Antimicrobial activity against Mycobacterium intracellular ATCC 23068 by alamar blue assay in presence of 5% human serum; type: functional, organism-based
[11] = Toxicity in RBC assessed as hemolysis; type: cell-based; conditions: Erythrocyte
Plasmodium berghei [12] = test: Antimalarial activity as reduced parasitaemia at day 17 against Plasmodium berghei NK65 infected Swiss Webster mice (Mus musculus) at 1 mg/kg/day intraperitoneal dose for 3 days; type: functional, organism-based; in short: as §1
SK-MEL = test: Cytotoxicity against human SK-MEL cells after 48 hrs by neutral red assay; type: functional, cell-based; in short: as §3
LLC-PK1 = test: Cytotoxicity against pig LLC-PK1 cells after 48 hrs by neutral red assay; type: cell-based, Sus scrofa; conditions: llc-pk1; in short: as §3
Cryptococcus neoformans [13] = test: Antimicrobial activity against Cryptococcus neoformans ATCC 90113 infected in mouse assessed as […] elimination from brain tissue at 0.0625 mg/kg/day, ip for 5 days; type: functional; conditions: route intraperitoneal
Aspergillus fumigatus [14] = test: Antimicrobial activity against Aspergillus fumigatus ATCC 90906 by alamar blue assay; type: functional, organism-based
In short: as §2, with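 “3·10^4.” for “3·10^4. Read at 630 nm or 544ex/590em before and after incubation.”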

Mus musculus = test: Toxicity in Swiss Webster mouse at 1 mg/kg, ip administered once daily for 3 days; type: organism-based; parameters: dose 1 mg/kg, route intraperitoneal; conditions: in vivo, 72 h; in short: as §1
Staphylococcus aureus [15] = test: Antimicrobial activity against methicillin-resistant Staphylococcus aureus ATCC 43300 by NCCLS method in presence of 5% human serum; type: functional, organism-based
Plasmodium berghei [16] = test: Antimalarial activity as reduced parasitaemia at day 3 against Plasmodium berghei NK65 infected Swiss Webster mice (Mus musculus) at 1 mg/kg/day intraperitoneal dose for 3 days; type: functional; parameters: scale not given: the % may be the effect or the level left; in short: as §1
Cryptococcus neoformans [17] = test: Antimicrobial activity against Cryptococcus neoformans ATCC 90113 by NCCLS method; type: functional, organism-based
In short: as §2, with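 “3·10^4.” for “3·10^4. Read at 630 nm or 544ex/590em before and after incubation.”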

Candida albicans [18] = test: Antimicrobial activity against Candida albicans ATCC 90028 by NCCLS method; type: functional, organism-based
In short: as §2, with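 “3·10^4.” for “3·10^4. Read at 630 nm or 544ex/590em before and after incubation.”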

Plasmodium berghei [19] = test: Antimalarial activity as reduced parasitaemia at day 17 against Plasmodium berghei NK65 infected Swiss Webster mice (Mus musculus) at 2 mg/kg/day intraperitoneal dose for 3 days; type: functional, organism-based; in short: as §1
Plasmodium berghei [20] = test: Antimalarial activity as elimination of parasitaemia at day 28 against Plasmodium berghei NK65 infected Swiss Webster mice (Mus musculus) at 2 mg/kg/day intraperitoneal dose for 3 days; type: functional, organism-based; in short: as §1
Plasmodium berghei [21] = test: Antimalarial activity as reduced parasitaemia at day 10 against Plasmodium berghei NK65 infected Swiss Webster mice (Mus musculus) at 1 mg/kg/day intraperitoneal dose for 3 days; type: functional; parameters: scale not given: the % may be the effect or the level left; in short: as §1
Cryptococcus neoformans [22] = test: Antimicrobial activity against Cryptococcus neoformans ATCC 90113 by NCCLS method in presence of 5% human serum; type: functional, organism-based
Aspergillus fumigatus [23] = test: Antimicrobial activity against Aspergillus fumigatus ATCC 90906 by alamar blue assay in presence of 5% human serum; type: functional, organism-based
BT-549 = test: Cytotoxicity against human BT549 cells after 48 hrs by neutral red assay; type: functional, cell-based; conditions: BT-549, 48 h; in short: as §3
Candida albicans [24] = test: Antimicrobial activity against Candida albicans ATCC 90028 by NCCLS method in presence of 5% human serum; type: functional, organism-based
Plasmodium falciparum [25] = test: Antimalarial activity after 72 hrs against […] Plasmodium falciparum D6 by pLDH activity; type: functional, organism-based; conditions: D6, 72 h
In short: (§4)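 P. falciparum-infected red cells (2% parasitemia, 2% hematocrit) in RPMI-1640 with 10% human serum and 60 μg/mL amikacin, exposed to serial sample concentrations. Gassed with 90% N2/5% O2/5% CO2, incubated 37 °C for 72 h. Parasite LDH activity read colorimetrically with Malstat reagent.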

KB = test: Cytotoxicity against human KB cells after 48 hrs by neutral red assay; type: functional, cell-based; in short: as §3
Plasmodium falciparum [26] = test: Antimalarial activity after 72 hrs against chloroquine-resistant Plasmodium falciparum W2 by pLDH activity; type: functional, organism-based; conditions: W2, 72 h; in short: as §4
Vero [27] = test: Cytotoxicity against african green monkey Vero cells after 48 hrs by neutral red assay; type: cell-based, Chlorocebus sabaeus; conditions: vero; in short: as §3
Leishmania donovani = test: Antileishmanial activity against Leishmania donovani promastigotes after 48 hrs by alamar blue assay; type: functional, organism-based

CCO[C@H]1O[C@@H]2O[C@@]3(C)CC[C@H]4[C@H](C)CC[C@@H]([C@H]1C)[C@@]24OO3 [ARTEMOTIL]
Activity (Plasmodium berghei [1]): 100%
Activity (Plasmodium berghei [2]): 100%
Activity (Plasmodium berghei [3]): Active

C[C@@H]1N[C@H](CCCCCCCCCCc2cc(CCCCCCCCCC[C@@H]3CC[C@H](O)[C@@H](C)N3)c3[n+](c2)CCC3)CC[C@H]1O.[Cl-] [PROSOPILOSIDINE]
Activity (Plasmodium berghei [4]): inactive
IC50 [5]: 0.9 µg/mL
MBC [5]: 20 µg/mL
ED50 (Plasmodium berghei [6]): 2 mg/kg
Activity (Plasmodium berghei [7]): 48%
IC50 (Vero [8]): > 23.8 µg/mL
IC50 (Staphylococcus aureus [9]): 0.35 µg/mL
MBC (Staphylococcus aureus [9]): 5 µg/mL
MIC (Staphylococcus aureus [9]): 1.25 µg/mL
Activity [10]: Active
IC50 [11]: 16 µg/mL
Activity (Plasmodium berghei [12]): inactive
IC50 (SK-MEL): 4.5 µg/mL
IC50 (LLC-PK1): Not Active
Activity (Cryptococcus neoformans [13]): 76%
MFC (Aspergillus fumigatus [14]): inactive
MIC (Aspergillus fumigatus [14]; Aspergillus fumigatus, ATCC 90906): 5 µg/mL
IC50 (Aspergillus fumigatus [14]; Aspergillus fumigatus, ATCC 90906, read-out: IC50): 3 µg/mL
Activity (Mus musculus): Non-toxic
Activity (Staphylococcus aureus [15]): Active
Activity (Plasmodium berghei [16]): 48%
IC50 (Cryptococcus neoformans [17]): 0.4 µg/mL
MIC (Cryptococcus neoformans [17]): 0.63 µg/mL
MFC (Candida albicans [18]): inactive
MIC (Candida albicans [18]): inactive
IC50 (Candida albicans [18]; Candida albicans, ATCC 90028, read-out: IC50): 15 µg/mL
Activity (Plasmodium berghei [19]): inactive
Activity (Plasmodium berghei [20]): inactive
Activity (Plasmodium berghei [21]): 40.5%
Activity (Cryptococcus neoformans [22]): Active
Activity (Aspergillus fumigatus [23]): Active
IC50 (BT-549): 8.75 µg/mL
Activity (Candida albicans [24]): Active
IC50 (Plasmodium falciparum [25]): 0.039 µg/mL
IC50 (KB): 7.5 µg/mL
IC50 (Plasmodium falciparum [26]): 0.095 µg/mL
IC50 (Vero [27]): Not Active
IC50 (Leishmania donovani): 0.7 µg/mL
IC90 (Leishmania donovani): 1.9 µg/mL
